Laboratory results taken from ChEMBL document CHEMBL1136882, “Mechanism-based inhibitors of serine proteases with high selectivity through optimization of S' subsite binding” (Bioorg Med Chem, 2009).
Activity calls are given as the source filed them. No cut-off for these calls is given here.

Tests used:
[1] = molecular target: T1, Myeloblastin (Homo sapiens) (UniProt P24158); assay: Inhibition of human PR3 at inhibitor to enzyme ratio of 500 after 30 mins
T1 sequence (whole entry): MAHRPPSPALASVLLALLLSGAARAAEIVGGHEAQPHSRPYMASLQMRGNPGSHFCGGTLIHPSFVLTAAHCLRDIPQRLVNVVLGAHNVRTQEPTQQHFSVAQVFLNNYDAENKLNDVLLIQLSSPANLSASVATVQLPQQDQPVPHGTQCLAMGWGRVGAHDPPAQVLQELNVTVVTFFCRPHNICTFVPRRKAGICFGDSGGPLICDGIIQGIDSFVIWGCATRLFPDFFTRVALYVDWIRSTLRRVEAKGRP
Method in brief: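 PR3 (34.5 nM final, from 0.1 M phosphate pH 6.50 stock) preincubated 30 min with inhibitor at [I]/[E] 500 (8.62 μM final). Buffer 0.1 M HEPES/0.5 M NaCl pH 7.25 with DMSO and DTNB. Substrate Boc-Ala-Ala-NVa-SBzl; absorbance read at 410 nm for 2 min. % remaining activity = (v/v0)×100 against a DMSO-only run; duplicate or triplicate.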

[2] = molecular target: T2, Neutrophil elastase (Homo sapiens) (UniProt P08246); assay: Inhibition of human neutrophil elastase assessed as ratio of observed rate constant to drug concentration by incubation method; set-up: unit not given here
T2 sequence (whole entry): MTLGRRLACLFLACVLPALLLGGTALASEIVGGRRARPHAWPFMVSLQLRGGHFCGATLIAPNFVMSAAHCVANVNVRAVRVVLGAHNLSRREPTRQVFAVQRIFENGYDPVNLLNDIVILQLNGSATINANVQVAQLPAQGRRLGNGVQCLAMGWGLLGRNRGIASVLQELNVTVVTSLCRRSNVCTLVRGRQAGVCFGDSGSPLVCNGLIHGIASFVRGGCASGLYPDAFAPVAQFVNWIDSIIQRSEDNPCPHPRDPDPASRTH
Method in brief: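 HNE incubated with excess inhibitor in 0.1 M HEPES/0.5 M NaCl pH 7.25 with DMSO in a constant-temperature bath (stocks: 70 μM enzyme, 3.5 mM inhibitor). Aliquots taken over time and assayed with MeOSuc-AAPV-pNA, read at 410 nm for 60 s. kobs taken from ln([E]t/[E]0) = −kobs·t; reported as kobs/[I].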

[3] = molecular target: T2, Neutrophil elastase (Homo sapiens); assay: Inhibition of human neutrophil elastase at inhibitor to enzyme ratio of 500 after 30 mins
Method in brief: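 HNE treated with inhibitor for 30 min at [I]/[E] ratio 500. Residual activity then measured with MeOSuc-AAPV-pNA in 0.1 M HEPES/0.5 M NaCl pH 7.25, reading absorbance at 410 nm.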

[4] = molecular target: T2, Neutrophil elastase (Homo sapiens); assay: Inhibition of human neutrophil elastase assessed as ratio of kinact to Ki by progressive curve method
Method in brief: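 Progress curves run with 10 nM HNE and 105 μM MeOSuc-AAPV-pNA in 0.1 M HEPES/0.5 M NaCl pH 7.25, 2.5% DMSO, over several [I]/[E] ratios. p-Nitroaniline release followed continuously at 410 nm. kobs obtained by nonlinear fit of A vs t; kobs/[I] corrected for substrate concentration to give kinact/KI. Duplicate determinations.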

[5] = molecular target: T2, Neutrophil elastase (Homo sapiens); assay: Irreversible inhibition of human neutrophil elastase at 37 uM; conditions: TDE = time-dependent effect
Method in brief: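 Inhibitor (37 μM) incubated with HNE (700 nM) in 0.1 M HEPES/0.5 M NaCl pH 7.25, 1% DMSO. Aliquots taken over time and assayed with MeOSuc-AAPV-pNA at 410 nm. Results plotted as percent remaining activity versus time.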

Structure (SMILES) | inhibition [1] | Ratio [2] | inhibition [3] | Ratio [4] | Activity [5]
CCC[C@H]1C(=O)N(C(CCC(=O)OC)Sc2ccc(NC(=O)OC(C)(C)C)cc2)S(=O)(=O)N1C (stereo partly drawn) | inactive | 170 | Active |  | 
CCC[C@H]1C(=O)N(C(CCC(=O)OC)Sc2ccc(NC(=O)CCC(=O)O)cc2)S(=O)(=O)N1C (stereo partly drawn) | inactive | 300 | Active |  | 
CCC[C@H]1C(=O)N(C(CCC(=O)OC)Sc2ccc(NC(=O)NCCc3ccccc3)cc2)S(=O)(=O)N1C (stereo partly drawn) | inactive | 150 | Active |  | 
CCC[C@H]1C(=O)N(C(CCC(=O)OC)Sc2ccc(NC(=O)c3ccccc3C(=O)O)cc2)S(=O)(=O)N1C (stereo partly drawn) | inactive | 260 | Active |  | 

More lines, now with the values ahead:

inhibition [1] | Ratio [2] | inhibition [3] | Ratio [4] | Activity [5] | Structure (SMILES)
inactive | 320 | Active |  |  | CCC[C@H]1C(=O)N(C(CCC(=O)OC)Sc2ccc(F)cc2)S(=O)(=O)N1C (stereo partly drawn)
inactive | 110 | Active |  |  | CCC[C@H]1C(=O)N(C(CCC(=O)OC)Sc2ccc(N)cc2)S(=O)(=O)N1C (stereo partly drawn)
inactive |  | Active | 4580 | tde | COC(=O)CCC(Sc1ccc(Cl)cc1)N1C(=O)[C@H](CC(C)C)N(C)S1(=O)=O (stereo partly drawn)
inactive | 70 | Active |  |  | CCC[C@H]1C(=O)N(C(CCC(=O)OC)Sc2ccc(OC)cc2)S(=O)(=O)N1C (stereo partly drawn)
inactive | 20 | Active |  |  | CCC[C@H]1C(=O)N(C(CCC(=O)OC)Sc2ccc(Cl)cc2)S(=O)(=O)N1C (stereo partly drawn)
